Source: ChEMBL document CHEMBL4732262, “Identification of two novel thiophene analogues as inducers of autophagy mediated cell death in breast cancer cells” (Bioorg Med Chem, 2021)
Active and inactive are the calls of the source. The calls are words filed in the database; no cut-off is given here.

What was measured:
[1] = test system: MCF7; test: Induction of apoptosis in human MCF7 cells assessed as early apoptotic cells at 2.5 uM after 24 hrs by annexin V-FITC/Propidium iodide staining based flow cytometric analysis (reference value: 3.94%); format: functional
[2] = test system: MCF7; test: Induction of apoptosis in human MCF7 cells assessed as late apoptotic cells at 2.5 uM after 24 hrs by annexin V-FITC/Propidium iodide staining based flow cytometric analysis (reference value: 0.2%); format: functional
[3] = test system: MCF7; test: Induction of apoptosis in human MCF7 cells assessed as necrotic cells at 2.5 uM after 24 hrs by annexin V-FITC/Propidium iodide staining based flow cytometric analysis (reference value: 1.22%); format: functional
[4] = test system: MDA-MB-231; test: Induction of apoptosis in human MDA-MB-231 cells assessed as early apoptotic cells at 2.5 uM after 24 hrs by annexin V-FITC/Propidium iodide staining based flow cytometric analysis (reference value: 1.54%); format: functional
[5] = test system: MCF7; test: Induction of apoptosis in human MCF7 cells assessed as morphological changes at 2.5 uM after up to 24 hrs by phase contrast microscopic method; format: functional, cell-based; details: time hrs <=24
Summary of the method: (§1)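 ~5 × 10^4 cells in 6-well plates, either DMSO control or 2.5 µM. Morphology imaged at 0, 6, 12 and 24 h.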

[6] = test system: MDA-MB-231; test: Induction of apoptosis in human MDA-MB-231 cells assessed as reduction in size of cells at 2.5 uM by phase contrast microscopic method; format: functional, cell-based; details: time 6-24 hrs, TDE = time-dependent effect; summary of the method: as §1
[7] = test system: MCF7; test: Induction of apoptosis in human MCF7cells assessed as reduction in size of cells at 2.5 uM by phase contrast microscopic method; format: functional, cell-based; details: time 6-24 hrs, TDE = time-dependent effect; summary of the method: as §1
[8] = test system: MDA-MB-231; test: Induction of apoptosis in human MDA-MB-231 cells at 2.5 uM after 24 hrs by annexin V-FITC/Propidium iodide staining based flow cytometric analysis relative to tanshinone-2A; format: functional
[9] = test system: MCF7; test: Induction of apoptosis in human MCF7 cells assessed as change in Bcl-2 protein expression at 2.5 uM after 24 hrs by Western blot analysis; format: functional, cell-based
Summary of the method: (§2)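 MCF7 or MDA-MB-231 cells given 2.5 µM or DMSO for 24 h, then lysed in RIPA buffer. Immunoblots probed overnight at 4 °C, followed by infrared-labelled secondary antibody for 1 h at 37 °C. Bands imaged and quantified densitometrically, with GAPDH as loading control. Representative of two independent experiments.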

[10] = test system: MCF7; test: Induction of apoptosis in human MCF7 cells assessed as change in Bak1 protein expression at 2.5 uM after 24 hrs by Western blot analysis; format: functional, cell-based; summary of the method: as §2
[11] = test system: MCF7; test: Induction of apoptotic in human MCF7 cells assessed as increase in Bim protein expression at 2.5 uM after 24 hrs by Western blot analysis; format: functional, cell-based; summary of the method: as §2
[12] = test system: MCF7; test: Induction of autophagy in human MCF7 cells assessed as increase in p62 degradation at 2.5 uM after 24 hrs by Western blot analysis; format: functional, cell-based
Summary of the method: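 MCF7 cells (~5 × 10^6) left untreated (DMSO control) or exposed to 2.5 µM compound for 24 h. Lysed in RIPA buffer, probed overnight at 4 °C, then given infrared-tagged secondary antibodies for 1 h at 37 °C and imaged by infrared scanning. LC3-II/I ratio and p62 taken by densitometry with GAPDH as loading control. Two independent experiments.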

[13] = test system: MCF7; test: Induction of autophagy in human MCF7 cells assessed as increase in BAD mRNA expression at 2.5 uM after 24 hrs by RT-PCR analysis; format: functional, cell-based
Summary of the method: (§3)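 MCF7 cells given 2.5 µM or DMSO for 24 h. Total RNA extracted with TRIzol and reverse-transcribed, then SYBR Green qPCR across 34 autophagy-regulatory genes (95 °C 10 min; 40 cycles of 95 °C 15 s and 60 °C 1 min). Relative expression by 2^-ΔΔCt against housekeeping genes and DMSO control, shown as log2. Two independent experiments.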

[14] = test system: MCF7; test: Induction of autophagy in human MCF7 cells assessed as increase in ATG16L1 mRNA expression at 2.5 uM after 24 hrs by RT-PCR analysis; format: functional, cell-based; summary of the method: as §3
[15] = test system: MCF7; test: Induction of autophagy in human MCF7 cells assessed as increase in PIK3CG mRNA expression at 2.5 uM after 24 hrs by RT-PCR analysis; format: functional, cell-based
Summary of the method: (§4)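 Total RNA was taken with TRIzol from MCF7 cells treated 24 h with 2.5 µM compound or DMSO, then reverse transcribed. SYBR Green qPCR ran 40 cycles of 95 °C 15 s / 60 °C 1 min. Relative expression was calculated by 2^-ΔΔCt against DMSO-treated cells, normalized to housekeeping genes (GAPDH, B2M and others). Samples run in duplicate, two independent experiments, values averaged.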

[16] = test system: MCF7; test: Induction of autophagy in human MCF7 cells assessed as increase in UVRAG mRNA expression at 2.5 uM after 24 hrs by RT-PCR analysis; format: functional, cell-based; summary of the method: as §4
[17] = test system: MCF7; test: Induction of autophagy in human MCF7 cells assessed as increase in ATF4 protein expression at 2.5 uM after 24 hrs by Western blot analysis; format: functional, cell-based; summary of the method: as §2
[18] = test system: MCF7; test: Induction of autophagy in human MCF7 cells assessed as increase in p62 degradation at 2.5 uM after 24 hrs in presence of chloroquine by Western blot analysis; format: functional, cell-based
Summary of the method: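 MCF7 cells were given 2.5 µM compound alone or combined with 50 µM chloroquine, with DMSO control, for 24 h. Lysates were immunoblotted for p62 and LC3, with GAPDH as loading control. Band intensities were quantified by infrared imaging. At least two independent experiments.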

[19] = test system: MCF7; test: Induction of autophagy in human MCF7 cells expressing GFP-LC3 assessed as distinct puncta pattern at 2.5 uM after 24 hrs by live-cell confocal microscopic analysis; format: functional, cell-based
Summary of the method: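 MCF7 cells (~1 × 10^6) at 70% confluency on glass-bottom dishes were transiently transfected with GFP-LC3 (Lipofectamine 3000). 24 h later they received 2.5 µM compound or DMSO for another 24 h. Nuclei were stained with Hoechst 33342 and lysosomes with LysoTracker Red DND-99, then imaged by live-cell confocal microscopy. LC3 puncta were counted in at least 10 cells from 3 fields. Two independent experiments.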

[20] = test system: MDA-MB-231; test: Cytotoxicity against human MDA-MB-231 cells assessed as reduction in cell viability at 25 to 100 uM after 24 hrs in presence of chloroquine by MTT assay; format: functional, cell-based; details: dose 25-100 µM
Summary of the method: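 ~0.5 × 10^5 cells per well in six-well plates given 2.5 µM test agent together with chloroquine at 25, 50 or 100 µM, 24 h at 37 °C in humidified CO2. Viability read by MTT. Duplicate assays from two independent experiments, shown with SD.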

[21] = test system: MCF7 (Homo sapiens); test: Induction of apoptosis in human MCF7 cells assessed as increase in cell death at 2.5 uM after 24 hrs by EtBr/AO staining based fluorescence microscopic method
[22] = test system: MCF7 (Homo sapiens); test: Induction of apoptosis in human MCF7 cells assessed as increase in cell death at 2.5 uM after 24 hrs by EtBr/AO staining based fluorescence microscopic method relative to tanshinone-2A
[23] = test system: MCF7; test: Induction of autophagy in human MCF7 cells assessed as LC3-2 to LC3-1 protein ratio at 2.5 uM after 24 hrs in presence of chloroquine by Western blot analysis (reference value: 0.52 to 0.65)

SMILES: O=C1C(=O)c2sccc2-c2ccccc21
- Activity [1]: 31.4%
- Activity [2]: 23.5%
- Activity [3]: 22.2%
- Activity [4]: 24.7%
- Activity [5]: Active
- Activity [6]: Tde
- Activity [7]: Tde
- fold change (FC) [8]: >=2
- Activity [9]: inactive
- Activity [10]: inactive
- Activity [11]: Active
- Activity [12]: Active
- Activity [13]: Active
- Activity [14]: Active
- Activity [15]: Active
- Activity [16]: Active
- Activity [17]: Active
- Activity [18]: inactive
- Activity [19]: Active
- Activity [20]: inactive
- Activity [21]: Active
- fold change (FC) [22]: 2
- Ratio [23]: 1.1

SMILES: O=C1C(=O)c2ccsc2-c2ccccc21
- Activity [1]: 17.9%
- Activity [2]: 19.1%
- Activity [3]: 37.7%
- Activity [4]: 11.9%
- Activity [5]: Active
- Activity [6]: Tde
- Activity [7]: Tde
- fold change (FC) [8]: >=2
- Activity [9]: inactive
- Activity [10]: inactive
- Activity [11]: Active
- Activity [12]: Active
- Activity [13]: Active
- Activity [14]: Active
- Activity [15]: Active
- Activity [16]: Active
- Activity [17]: Active
- Activity [18]: inactive
- Activity [19]: Active
- Activity [20]: inactive
- Activity [21]: Active
- fold change (FC) [22]: 2
- Ratio [23]: 0.92
